≈ marks a conversion by molar mass, not a printed value.
Tests used:
Format in all cases: functional
Trichophyton benhamiae = assay: In vitro antifungal activity against Trichophyton asteroides
Outline: (§1)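 Broth microdilution MIC in Sabouraud's glucose broth; final inocula 1 × 10^5 cells/mL (yeast) or 1 × 10^5 conidia/mL (mold and dermatophyte).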

Candida albicans [1] = assay: Minimum effective concentration for inhibition of pseudomycelium formation in Candida albicans; details: for minimal effective concentration: Candida albicans, read-out: MEC
Outline: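 C. albicans KE-2 (clinical isolate) at a final 1 × 10^6 yeast cells/mL in EMEM with 20% calf serum; compounds diluted by the same microtiter system as for MICs. After incubation, wells were Giemsa-stained (5% in phosphate buffer) and read by microscope. MEC is the lowest concentration preventing typical pseudomycelium formation.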

Aspergillus fumigatus = assay: In vitro antifungal activity against Aspergillus fumigatus; outline: as §1
Candida albicans [2] = assay: In vitro antifungal activity against Candida albicans; outline: as §1
Mus musculus [3] = assay: In vivo activity against subacute systemic murine candidiasis in mice at a daose of 12.5-100 mg/kg dosage range. Value was determined at day 15 after infection; details: 360 h
Mus musculus [4] = assay: Ratio of in vivo number of survivors / total infected; set-up: reference not given here
Cavia porcellus = assay: Number of skin sections yielding negative culture / total (48) (percentage) in guinea pig dermatophytosis at dose of 40 mg/kg […]. (Value is from Six skin sections cut out from each treated site)
Outline: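 Guinea pigs infected with Trichophyton asteroides, four animals each with two lesion sites. Oral 40 mg/kg once daily for 10 days (day 3 to day 12). Read-out is the rate of negative cultures from infected skin sections.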

[5] = Trichophyton benhamiae, read-out: MIC
[6] = Aspergillus fumigatus, read-out: MIC
[7] = Candida albicans, read-out: MIC

| SMILES | MIC (Trichophyton benhamiae; [5]) [µg/mL] | minimal effective concentration (Candida albicans [1]) [µg/mL] | MIC (Aspergillus fumigatus; [6]) [µg/mL] | MIC (Candida albicans [2]; [7]) [µg/mL] | ED50 (Mus musculus [3]) [mg/kg] | No. of survivors (Mus musculus [4]) | No. total (Cavia porcellus) | MIC (Trichophyton benhamiae) [µg/mL] | MEC (Candida albicans [1]) [µg/mL] | MIC (Aspergillus fumigatus) [µg/mL] | MIC (Candida albicans [2]) [µg/mL] |
| --- | --- | --- | --- | --- | --- | --- | --- | --- | --- | --- | --- |
| O=C(c1ccc(Cl)cc1Cl)C(O)(Cn1cncn1)c1ccc(Cl)cc1Cl (stereo unspecified) | 0.1 (≈ 0.232 µM) | 0.16 | > 100 | 50 (≈ 116 µM) | 32.3 | 7 | 27 | – | – | – | – |
| CCCC(O)(Cn1cncn1)C(=O)c1ccc(Cl)cc1Cl (stereo unspecified) | 0.4 (≈ 1.22 µM) | 1.25 | 50 (≈ 152 µM) | > 100 | – | 1 | – | – | – | – | – |
| O=C(c1ccc(Cl)cc1Cl)C(O)(Cn1cncn1)c1ccc(F)cc1 (stereo unspecified) | 0.1 (≈ 0.263 µM) | 0.31 | > 100 | 100 (≈ 263 µM) | 20.2 | 8 | – | – | – | – | – |
| CCC(=O)C(O)(Cn1cncn1)c1ccc(Cl)cc1Cl (stereo unspecified) | 0.1 (≈ 0.318 µM) | 0.04 | 100 (≈ 318 µM) | 100 (≈ 318 µM) | – | 2 | – | – | – | – | – |
| CC(C)C(=O)C(O)(Cn1cncn1)c1ccc(Cl)cc1 (stereo in doubt; 36) | 0.1 (≈ 0.34 µM) | 0.04 | 12.5 (≈ 42.6 µM) | 100 (≈ 340 µM) | – | 7 | – | – | – | – | – |
| Cc1ccccc1C(=O)C(O)(Cn1cncn1)c1ccccc1C (stereo unspecified) | 3.1 (≈ 9.65 µM) | 5 | > 100 | > 100 | – | 0 | – | – | – | – | – |
| O=C(c1ccccc1F)C(O)(Cn1cncn1)c1ccc(Cl)cc1Cl (stereo unspecified) | 0.1 (≈ 0.263 µM) | 0.04 | > 100 | 100 (≈ 263 µM) | – | 7 | – | – | – | – | – |
| O=S1O[C@H](c2ccc(Cl)cc2Cl)[C@@](Cn2cncn2)(c2ccc(Cl)cc2)O1 (stereo partly specified) | 0.1 (≈ 0.225 µM) | 0.08 | > 100 | 100 (≈ 225 µM) | – | 5 | – | – | – | – | – |
| O=C(c1ccccc1)C(O)(Cn1ccnc1)c1ccc(Cl)cc1Cl (stereo unspecified) | 0.1 (≈ 0.277 µM) | 0.63 | > 100 | > 100 | – | 0 | – | – | – | – | – |
| O=C(c1ccccc1Cl)C(O)(Cn1ccnc1)c1ccccc1Cl (stereo unspecified) | 0.1 (≈ 0.277 µM) | 2.5 | > 100 | > 100 | – | 2 | – | – | – | – | – |
| O=C(c1ccccc1)C(O)(Cn1cncn1)c1ccccc1 (stereo unspecified) | 12.5 (≈ 42.6 µM) | > 20 | > 100 | > 100 | – | 0 | – | – | – | – | – |
| CCCCC(=O)C(O)(Cn1cncn1)c1ccc(Cl)cc1Cl (stereo unspecified) | 0.1 (≈ 0.292 µM) | 0.04 | > 100 | 50 (≈ 146 µM) | – | 2 | – | – | – | – | – |
| CC(C)CC(=O)C(O)(Cn1cncn1)c1ccc(Cl)cc1Cl (stereo unspecified) | 0.1 (≈ 0.292 µM) | 0.02 | 100 (≈ 292 µM) | 100 (≈ 292 µM) | – | 0 | – | – | – | – | – |
| OC(c1ccc(Cl)cc1Cl)C(O)(Cn1ccnc1)c1ccc(Cl)cc1Cl (stereo unspecified) | 0.1 (≈ 0.231 µM) | 1.25 | 100 (≈ 231 µM) | 50 (≈ 116 µM) | – | 3 | – | – | – | – | – |
| OC(c1ccccc1Cl)C(O)(Cn1ccnc1)c1ccccc1Cl (stereo unspecified) | 0.4 (≈ 1.1 µM) | 1.25 | 100 (≈ 275 µM) | > 100 | – | 4 | – | – | – | – | – |
| O=C1O[C@H](c2ccc(Cl)cc2Cl)[C@@](Cn2cncn2)(c2ccc(Cl)cc2)O1 | 0.1 (≈ 0.235 µM) | 0.63 | > 100 | 50 (≈ 118 µM) | – | 8 | – | – | – | – | – |
| O=C(c1ccc(Cl)cc1Cl)C(O)(Cn1cncn1)c1ccccc1Cl (stereo unspecified) | 0.1 (≈ 0.252 µM) | 0.31 | 100 (≈ 252 µM) | 100 (≈ 252 µM) | – | 7 | – | – | – | – | – |
| CC(O)(c1ccc(F)cc1)C(O)(Cn1cncn1)c1ccc(Cl)cc1 (stereo in doubt; 162) | – | – | – | – | – | 8 | – | 0.1 (≈ 0.276 µM) | 0.08 | 100 (≈ 276 µM) | >100 |
| O=C(c1ccccc1Cl)C(O)(Cn1cncn1)c1ccc(F)cc1 (stereo unspecified) | 0.4 (≈ 1.16 µM) | 10 | > 100 | 100 (≈ 289 µM) | – | 0 | – | – | – | – | – |
| CC(=O)C(O)(Cn1cncn1)c1ccc(Cl)cc1Cl (stereo unspecified) | 0.2 (≈ 0.666 µM) | 0.04 | 50 (≈ 167 µM) | > 100 | – | 2 | – | – | – | – | – |
| CC(C)[C@H]1OC(=O)O[C@]1(Cn1cncn1)c1ccc(Cl)cc1Cl | 3.1 (≈ 8.7 µM) | 0.63 | > 100 | 100 (≈ 281 µM) | – | 8 | – | – | – | – | – |
| O=C(c1ccc(F)cc1)C(O)(Cn1cncn1)c1ccccc1Cl (stereo unspecified) | 1.6 (≈ 4.63 µM) | 2.5 | > 100 | 100 (≈ 289 µM) | – | 8 | – | – | – | – | – |
| O=C(c1ccc(Cl)cc1Cl)[C@@](O)(Cn1cncn1)c1ccc(Cl)cc1Cl | 0.1 (≈ 0.232 µM) | 1.25 | > 100 | 50 (≈ 116 µM) | – | 1 | – | – | – | – | – |

| SMILES | MIC (Trichophyton benhamiae; [5]) [µg/mL] | minimal effective concentration (Candida albicans [1]) [µg/mL] | MIC (Aspergillus fumigatus; [6]) [µg/mL] | MIC (Candida albicans [2]; [7]) [µg/mL] | ED50 (Mus musculus [3]) [mg/kg] | No. of survivors (Mus musculus [4]) | No. total (Cavia porcellus) | MIC (Trichophyton benhamiae) [µg/mL] | MEC (Candida albicans [1]) [µg/mL] | MIC (Aspergillus fumigatus) [µg/mL] | MIC (Candida albicans [2]) [µg/mL] |
| --- | --- | --- | --- | --- | --- | --- | --- | --- | --- | --- | --- |
| Cc1ccc(C(=O)C(O)(Cn2cncn2)c2ccccc2Cl)cc1 (stereo unspecified) | 0.8 (≈ 2.34 µM) | 2.5 | > 100 | > 100 | – | 1 | – | – | – | – | – |
| O=C(c1ccccc1Cl)C(O)(Cn1cncn1)c1ccc(Cl)cc1 (stereo unspecified) | 0.4 (≈ 1.1 µM) | > 20 | > 100 | > 100 | – | 0 | – | – | – | – | – |
| CC(C)C(=O)C(O)(Cn1ccnc1)c1ccc(Cl)cc1Cl (stereo unspecified) | 0.1 (≈ 0.306 µM) | 0.04 | > 100 | > 100 | – | 1 | – | – | – | – | – |
| CC(=O)N1CCN(c2ccc(OCC3COC(Cn4ccnc4)(c4ccc(Cl)cc4Cl)O3)cc2)CC1 (stereo unspecified) [KETOCONAZOLE] | – | – | – | – | 32.3 | – | – | – | – | – | – |
| CCCC(O)(c1ccc(F)cc1)C(O)(Cn1cncn1)c1ccc(Cl)cc1 (stereo unspecified) | 0.2 (≈ 0.513 µM) | 0.31 | > 100 | > 100 | – | 7 | – | – | – | – | – |
| O=C(c1ccc(Cl)cc1)C(O)(Cn1ccnc1)c1ccc(Cl)cc1Cl (stereo unspecified) | 0.1 (≈ 0.253 µM) | 2.5 | > 100 | > 100 | – | 0 | – | – | – | – | – |
| Clc1ccc([C@@]2(Cn3cncn3)OCO[C@@H]2c2ccc(Cl)cc2Cl)cc1 | 0.1 (≈ 0.243 µM) | 0.31 | > 100 | > 100 | – | 0 | – | – | – | – | – |
| CCCCC(O)(Cn1cncn1)C(=O)c1ccc(Cl)cc1 (stereo unspecified) | 0.2 (≈ 0.65 µM) | 0.31 | 100 (≈ 325 µM) | 100 (≈ 325 µM) | – | 2 | – | – | – | – | – |
| CC(C)C(=O)C(O)(Cn1cncn1)c1ccc(Cl)cc1 (stereo in doubt; 39) | – | – | – | – | 14.7 | – | – | 0.1 (≈ 0.34 µM) | – | – | – |
| O=S1O[C@H](c2ccc(F)cc2)[C@@](Cn2cncn2)(c2ccc(Cl)cc2Cl)O1 (stereo partly specified) | 0.1 (≈ 0.233 µM) | 0.04 | 50 (≈ 117 µM) | > 100 | – | 4 | – | – | – | – | – |
| CCCCC(=O)C(O)(Cn1ccnc1)c1ccc(Cl)cc1Cl (stereo unspecified) | 0.1 (≈ 0.293 µM) | 0.04 | > 100 | > 100 | – | 0 | – | – | – | – | – |
| O=C(c1ccc(Cl)cc1Cl)C(O)(Cn1cncn1)c1ccc(Cl)cc1 (stereo unspecified) | 0.1 (≈ 0.252 µM) | 0.31 | > 100 | 100 (≈ 252 µM) | – | 8 | – | – | – | – | – |
| O=C(c1ccccc1Cl)C(O)(Cn1cncn1)c1ccccc1Cl (stereo unspecified) | 0.1 (≈ 0.276 µM) | 0.08 | 50 (≈ 138 µM) | 50 (≈ 138 µM) | – | 2 | – | – | – | – | – |
| O=C1O[C@H](c2ccccc2)[C@@](Cn2cncn2)(c2ccc(Cl)cc2Cl)O1 | 0.16 (≈ 0.41 µM) | 0.16 | > 100 | 100 (≈ 256 µM) | – | 0 | – | – | – | – | – |
| OC(c1ccccc1Cl)C(O)(Cn1cncn1)c1ccc(F)cc1 (stereo unspecified) | 0.8 (≈ 2.3 µM) | 10 | > 100 | > 100 | – | 0 | – | – | – | – | – |
| Clc1ccc([C@@]2(Cn3cncn3)OC3(CCCCC3)O[C@@H]2c2ccc(Cl)cc2Cl)cc1 | 0.1 (≈ 0.209 µM) | 5 | > 100 | > 100 | – | 0 | – | – | – | – | – |
| O=C(c1ccc(Cl)cc1Cl)[C@](O)(Cn1cncn1)c1ccc(Cl)cc1Cl | 0.1 (≈ 0.232 µM) | 0.08 | > 100 | > 100 | – | 8 | – | – | – | – | – |
| O=C(c1ccc(F)cc1)C(O)(Cn1cncn1)c1ccc(Cl)cc1Cl (stereo unspecified) | 0.1 (≈ 0.263 µM) | 1.25 | > 100 | > 100 | – | 2 | – | – | – | – | – |
| O=C(c1ccccc1)C(O)(Cn1cncn1)c1ccc(Cl)cc1Cl (stereo unspecified) | 0.1 (≈ 0.276 µM) | 1.25 | > 100 | > 100 | – | 7 | – | – | – | – | – |
| O=S1O[C@H](c2ccc(F)cc2)[C@](Cn2cncn2)(c2ccc(Cl)cc2Cl)O1 (stereo partly specified) | 0.1 (≈ 0.233 µM) | 0.04 | > 100 | > 100 | – | 0 | – | – | – | – | – |
| OC(c1ccc(Cl)cc1Cl)C(O)(Cn1cncn1)c1ccc(Cl)cc1Cl (stereo unspecified) | 0.1 (≈ 0.231 µM) | 0.08 | > 100 | 100 (≈ 231 µM) | – | 6 | – | – | – | – | – |
| O=C(C1CCCC1)C(O)(Cn1cncn1)c1ccc(Cl)cc1Cl (stereo unspecified) | 0.1 (≈ 0.282 µM) | 0.02 | > 100 | 50 (≈ 141 µM) | – | 0 | – | – | – | – | – |
